What was measured:
[1] = Partition coefficient (logP); format: physicochemical; settings: octanol/water
Summary of the method: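 Lipophilicity (log P) measured by 1-octanol-coated reversed-phase HPLC. The mobile phase is pH 7.4 PBS saturated with 1-octanol, run on RP-18 or C-18 packing. A second system is linked to the first through overlapping series. For the most lipophilic analogues that could not be detected, log P is calculated from Free-Wilson-derived substituent constants assuming additivity.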

[2] = Statistical significance, p values as compared to positive control by students t-test; I=Insoluble; format: ADME
Summary of the method: (§1)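 Same arachidonic acid ear-edema model: 2 mg total topical dose in acetone, given 60 min before arachidonic acid, with 8 animals per group. Edema is measured by ear plug weight 1 h after arachidonic acid. p values come from Student's t-test against the concurrent arachidonic acid positive control. Thresholds are given as + (≤0.05) and so on.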

Mus musculus [3] = test: Compound was tested for inhibition of arachidonic acid induced mouse ear edema at 2 mg of dose; I=Insoluble; format: functional, organism-based
Summary of the method: (§2)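 Mouse ear edema induced by arachidonic acid (dissolved in acetone at 100 mg/mL). Test agent is applied topically in acetone, 2 mg/0.02 mL per total dose, 60 min before arachidonic acid. Ear edema is read 1 h later as the weight gain of an 8-mm-diameter ear plug. It is compared with acetone-only and arachidonic acid-only controls run in the same experiment. n = 8 per group; percent inhibition is reported as mean.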

Mus musculus [4] = test: Compound was tested for inhibition of arachidonic acid induced mouse ear edema at 2 mg of dose; format: functional; summary of the method: as §2
[5] = Statistical significance, p values as compared to positive control by students t-test; format: ADME; summary of the method: as §1

Compound | logP [1] | Significance [2] | inhibition (Mus musculus [3]) | Inhibition (Mus musculus [4]) [%] | Significance [5]
CC(=O)Oc1c(Oc2ccccc2)c(Oc2ccccc2)c(OC(C)=O)c2ccccc12 | 4.8 | Insoluble | Insoluble |  | 
O=C(Oc1c(Oc2ccccc2)c(Oc2ccccc2)c(OC(=O)c2ccccc2)c2ccccc12)c1ccccc1 | 7.9 | Insoluble | Insoluble |  | 
COc1c(OC)c(OC(C)=O)c2cc(Cl)ccc2c1OC(C)=O [LONAPALENE] | 3.26 |  |  | 54 | <= 0.001
CCC(=O)Oc1c(Oc2ccccc2)c(Oc2ccccc2)c(OC(=O)CC)c2ccccc12 | 5.8 | Insoluble | Insoluble |  | 
